Values joined by “and” are separate entries in the source; they are usually repeats but may differ in a detail not shown here. Equal values may be shown once.
Tested on: HEK-293T
Experiment: Multiplex assay against HEK293T
Type: toxicity, cell-based
Details: human
Outline: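 Hoechst33342, BioTracker Green Microtubule Cytoskeleton Dye, MitoTracker Red and Annexin V Alexa Fluor 680 were added to live cells at seeding, and imaging on a CQ1 microscope at 37°C and 5% CO2 followed compound addition. Gating by CellPathfinder machine learning separated cells into Hoechst high-intensity objects or normal cells, then normal cells into healthy, pyknosed or fragmented nuclei, then pyknosed cells into mitotic or apoptotic. Per cents of healthy-nucleus cells are reported for the tubulin, mitochondrial-mass and membrane-permeability phenotypes.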

[1] = 12 h, 1 µM, compound concentration 1 uM
[2] = 12 h, 10 µM, compound concentration 10 uM
[3] = 24 h, 1 µM, compound concentration 1 uM
[4] = 24 h, 10 µM, compound concentration 10 uM
[5] = 48 h, 1 µM, compound concentration 1 uM
[6] = 48 h, 10 µM, compound concentration 10 uM

Cn1ncnc1COc1nn2c(-c3cc(F)ccc3F)nnc2cc1C(C)(C)C
Population Apoptotic (%) [1]: 8.93% and 7.56% | Population Fragmented Nuclei (%) [1]: 2.83% and 4.35% | Population Hoechst High Intensity Objects (%) [1]: 0% | Population Mitochondria Different-Phenotype (%) [1]: 29.79% and 46.15% | Population Mitotic Cells (%) [1]: 91.07% and 92.44% | Population Normal (%) [1]: 100% | Population Pyknosed Nuclei (%) [1]: 52.83% and 86.23% | Total Cell Count [1]: 318 and 138 | Population Apoptotic (%) [2]: 12.9% and 20.39% | Population Fragmented Nuclei (%) [2]: 0.72% and 5.3% | Population Healthy Nuclei (%) [2]: 43.73% and 16.67% | Population Hoechst High Intensity Objects (%) [2]: 0% | Population Mitotic Cells (%) [2]: 87.1% and 79.61% | Population Normal (%) [2]: 100% | Population Pyknosed Nuclei (%) [2]: 55.56% and 78.03% | Population Tubulin-Different-Phenotype (%) [2]: 22.95% and 27.27% | Total Cell Count [2]: 279 and 132 | Population Apoptotic (%) [3]: 10.85% and 17.5% | Population Fragmented Nuclei (%) [3]: 2.35% and 3.27% | Population Hoechst High Intensity Objects (%) [3]: 0% | Population Mitochondria Different-Phenotype (%) [3]: 20.12% and 10.71% | Population Mitotic Cells (%) [3]: 89.15% and 82.5% | Population Normal (%) [3]: 100% | Population Pyknosed Nuclei (%) [3]: 27.56% and 78.43% | Population Tubulin-Different-Phenotype (%) [3]: 23.17% and 10.71% | Population Apoptotic (%) [4]: 25.69% and 29.36% | Population Fragmented Nuclei (%) [4]: 1.85% and 4.23% | Population Hoechst High Intensity Objects (%) [4]: 0.52% and 0% | Population Mitochondria Different-Phenotype (%) [4]: 34.22% and 18.52% | Population Mitotic Cells (%) [4]: 74.31% and 70.64% | Population Normal (%) [4]: 99.48% and 100% | Population Pyknosed Nuclei (%) [4]: 28.76% and 76.76% | Population Tubulin-Different-Phenotype (%) [4]: 50.19% and 33.33% | Total Cell Count [4]: 381 and 142 | Population Apoptotic (%) [5]: 9.38% and 21.84% | Population Fragmented Nuclei (%) [5]: 2.19% and 2.84% | Population Healthy Nuclei (%) [5]: 86.12% and 47.73% | Population Hoechst High Intensity Objects (%) [5]: 0% and 0.56% | Population Mitochondria Different-Phenotype (%) [5]: 20.57% and 32.14% | Population Mitotic Cells (%) [5]: 90.62% and 78.16% | Population Normal (%) [5]: 100% and 99.44% | Population Apoptotic (%) [6]: 22.83% and 17.39% | Population Fragmented Nuclei (%) [6]: 1.92% | Population Healthy Nuclei (%) [6]: 77.76% and 53.85% | Population Hoechst High Intensity Objects (%) [6]: 0.32% and 0% | Population Mitochondria Different-Phenotype (%) [6]: 45.27% and 57.14% | Population Mitotic Cells (%) [6]: 77.17% and 82.61% | Population Normal (%) [6]: 99.68% and 100% | Population Pyknosed Nuclei (%) [6]: 20.32% and 44.23%

CCOC(=O)c1cnn(-c2ccc(NC(=O)C(Cl)=C(Cl)Cl)cc2)c1C(F)(F)F
Population Apoptotic (%) [1]: 11.04% and 11.54% | Population Fragmented Nuclei (%) [1]: 2.46% and 4.48% | Population Hoechst High Intensity Objects (%) [1]: 0.27% and 0% | Population Membrane Permeable-Phenotype (%) [1]: 0.49% and 0% | Population Mitochondria Different-Phenotype (%) [1]: 37.44% and 16.67% | Population Mitotic Cells (%) [1]: 88.96% and 88.46% | Population Normal (%) [1]: 99.73% and 100% | Population Pyknosed Nuclei (%) [1]: 42.08% and 77.61% | Total Cell Count [1]: 367 and 134 | Population Apoptotic (%) [2]: 29.28% and 34.92% | Population Fragmented Nuclei (%) [2]: 10.14% and 2.8% | Population Healthy Nuclei (%) [2]: 26.57% and 9.09% | Population Hoechst High Intensity Objects (%) [2]: 0.35% and 0% | Population Membrane Permeable-Phenotype (%) [2]: 1.32% and 0% | Population Mitochondria Different-Phenotype (%) [2]: 18.42% and 46.15% | Population Mitotic Cells (%) [2]: 70.72% and 65.08% | Population Normal (%) [2]: 99.65% and 100% | Population Pyknosed Nuclei (%) [2]: 63.29% and 88.11% | Total Cell Count [2]: 287 and 143 | Population Apoptotic (%) [3]: 14.69% and 14.29% | Population Fragmented Nuclei (%) [3]: 1.44% and 6.88% | Population Healthy Nuclei (%) [3]: 72.84% and 31.87% | Population Hoechst High Intensity Objects (%) [3]: 0.18% and 0% | Population Membrane Permeable-Phenotype (%) [3]: 2.47% and 1.96% | Population Mitochondria Different-Phenotype (%) [3]: 18.02% and 7.84% | Population Mitotic Cells (%) [3]: 85.31% and 85.71% | Population Normal (%) [3]: 99.82% and 100% | Population Pyknosed Nuclei (%) [3]: 25.72% and 61.25% | Population Apoptotic (%) [4]: 63.22% and 90.58% | Population Fragmented Nuclei (%) [4]: 11.84% and 6.41% | Population Healthy Nuclei (%) [4]: 12.77% and 5.13% | Population Hoechst High Intensity Objects (%) [4]: 3.6% and 0% | Population Membrane Permeable-Phenotype (%) [4]: 0% | Population Mitochondria Different-Phenotype (%) [4]: 29.27% and 37.5% | Population Normal (%) [4]: 96.4% and 100% | Population Pyknosed Nuclei (%) [4]: 75.39% and 88.46% | Population Tubulin-Different-Phenotype (%) [4]: 29.27% and 37.5% | Total Cell Count [4]: 333 and 156 | Population Fragmented Nuclei (%) [5]: 2.62% and 2.05% | Population Healthy Nuclei (%) [5]: 85.68% and 49.74% | Population Hoechst High Intensity Objects (%) [5]: 0.22% and 0% | Population Membrane Permeable-Phenotype (%) [5]: 5.07% and 1.03% | Population Mitochondria Different-Phenotype (%) [5]: 16.62% and 27.84% | Population Mitotic Cells (%) [5]: 94.87% and 81.91% | Population Normal (%) [5]: 99.78% and 100% | Population Apoptotic (%) [6]: 53.58% and 95.86% | Population Fragmented Nuclei (%) [6]: 14.99% and 9.58% | Population Healthy Nuclei (%) [6]: 8.65% and 3.59% | Population Hoechst High Intensity Objects (%) [6]: 1.42% and 0.6% | Population Membrane Permeable-Phenotype (%) [6]: 0% | Population Mitochondria Different-Phenotype (%) [6]: 43.33% and 100% | Population Normal (%) [6]: 98.58% and 99.4% | Population Pyknosed Nuclei (%) [6]: 76.37% and 86.83% | Population Tubulin-Different-Phenotype (%) [6]: 23.33% and 66.67% | Total Cell Count [6]: 352 and 168

From ChEMBL document CHEMBL5724801, “EUbOPEN Chemogenomics Library - Multiplex” (2024)
